The source of these data is article PMC2606940 (The Journal of General Physiology, 2009).

The target in one experiment is T1, CLC-0 E166S mutant (Torpedo marmorata, UniProt P21564, C212S/E166S).
T1 sequence (P21564 1-805 E166S/C212S): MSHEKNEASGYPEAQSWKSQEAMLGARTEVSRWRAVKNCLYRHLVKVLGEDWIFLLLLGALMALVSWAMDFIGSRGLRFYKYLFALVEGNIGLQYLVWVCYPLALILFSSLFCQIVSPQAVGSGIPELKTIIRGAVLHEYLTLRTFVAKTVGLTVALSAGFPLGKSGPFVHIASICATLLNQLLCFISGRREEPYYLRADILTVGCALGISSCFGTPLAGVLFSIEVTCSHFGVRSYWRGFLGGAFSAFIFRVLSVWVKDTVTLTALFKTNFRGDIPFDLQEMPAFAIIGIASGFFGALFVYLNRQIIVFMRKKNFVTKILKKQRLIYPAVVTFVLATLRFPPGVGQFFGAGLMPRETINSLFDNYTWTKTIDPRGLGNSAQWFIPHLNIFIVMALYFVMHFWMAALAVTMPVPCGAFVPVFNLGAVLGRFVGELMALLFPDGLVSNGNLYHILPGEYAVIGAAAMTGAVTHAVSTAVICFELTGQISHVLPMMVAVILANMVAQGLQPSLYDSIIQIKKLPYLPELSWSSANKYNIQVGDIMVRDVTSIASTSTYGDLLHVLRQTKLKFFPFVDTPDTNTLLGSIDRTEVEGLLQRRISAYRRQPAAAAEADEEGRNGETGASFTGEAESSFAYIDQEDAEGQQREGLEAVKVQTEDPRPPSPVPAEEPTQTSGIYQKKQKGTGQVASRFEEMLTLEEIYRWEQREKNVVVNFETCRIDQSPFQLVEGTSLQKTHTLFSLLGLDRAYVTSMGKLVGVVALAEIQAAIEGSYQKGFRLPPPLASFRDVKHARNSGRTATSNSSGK
Format: cell-based. The following applies: read-out: Apparent affinity (K1/2). The method, boiled down: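 CLC-0 mutants (C212S background) were lipofectamine-transfected into HEK293 cells and recorded 1–3 d later from inside-out patches. Pipette and bath contained 130 mM NaCl, 5 MgCl2, 10 HEPES and 1 EGTA (pH 7.4). Test compound was perfused onto the cytoplasmic side. A +80 mV prepulse preceded steps to steady state. The last-10-ms current was normalized to bracketing blocker-free controls and fitted to a Langmuir function for K1/2.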

The target in the next experiment is T2, CLC-0 E166I mutant (Torpedo marmorata, UniProt P21564, C212S/E166I).
T2 sequence (P21564 1-805 E166I/C212S): T1 sequence (P21564 1-805 E166S/C212S) with S166I
Format: cell-based. The note with it: read-out: Apparent affinity (K1/2). The method in brief:
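CLC-0 mutants in the C212S background were transfected into HEK293 cells with lipofectamine and recorded 1–3 d later as excised inside-out patches. Both sides held 130 mM NaCl, 5 mM MgCl2, 10 mM HEPES and 1 mM EGTA, pH 7.4. CPA was perfused continuously onto the cytoplasmic face. Steady-state current over the last 10 ms was normalized to bracketing blocker-free controls and fitted to a Langmuir function for K1/2. Values are mean ± SEM of ~4–6 patches.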

Each structure is given as a SMILES string. Numbering of substitutions follows the chain as printed. Where two headings read alike, the source gives them in different places.

`O=C(O)COc1ccc(Cl)cc1` [CPA, p-chlorophenoxy acetate]: the IC50 on CLC-0 E166S mutant (−40 mV) came out at 641 ± 36 µM; on CLC-0 E166S mutant (−60 mV) it was 342 ± 15 µM; at CLC-0 E166S mutant (−80 mV), 179 ± 7 µM; on CLC-0 E166S mutant (−100 mV) it was 104 ± 4 µM; at CLC-0 E166S mutant (−120 mV), 58 ± 3 µM; at CLC-0 E166S mutant (−140 mV), 35 ± 2 µM. For the same molecule, the IC50 came to 21 ± 1 µM on CLC-0 E166S mutant (−160 mV); 1250 ± 230 µM on CLC-0 E166I mutant (−40 mV); 683 ± 85 µM on CLC-0 E166I mutant (−60 mV); 384 ± 41 µM at CLC-0 E166I mutant (−80 mV); 220 ± 24 µM at CLC-0 E166I mutant (−100 mV); 117 ± 11 µM at CLC-0 E166I mutant (−120 mV). The IC50 is 68 ± 8 µM on CLC-0 E166I mutant (−140 mV) and 39 ± 4 µM on CLC-0 E166I mutant (−160 mV).

On to `CCCCCCCC(=O)O` [octanoate], for which the IC50 turned out to be 855 ± 37 µM on CLC-0 E166S mutant (−40 mV); 403 ± 22 µM on CLC-0 E166S mutant (−60 mV); 198 ± 11 µM on CLC-0 E166S mutant (−80 mV); 100 ± 9 µM at CLC-0 E166S mutant (−100 mV); 50 ± 3 µM on CLC-0 E166S mutant (−120 mV); 26 ± 3 µM at CLC-0 E166S mutant (−140 mV). In addition, the IC50 is 16 ± 2 µM on CLC-0 E166S mutant (−160 mV); 218 ± 49 µM on CLC-0 E166I mutant (−40 mV); 136 ± 26 µM at CLC-0 E166I mutant (−60 mV); 79 ± 13 µM on CLC-0 E166I mutant (−80 mV); 45 ± 7 µM at CLC-0 E166I mutant (−100 mV); 26 ± 3 µM at CLC-0 E166I mutant (−120 mV). The IC50 was 15 ± 2 µM at CLC-0 E166I mutant (−140 mV) and 9 ± 1 µM at CLC-0 E166I mutant (−160 mV).
